Results reported in ChEMBL document CHEMBL1124321, “Design of potent linear alpha-melanotropin 4-10 analogues modified in positions 5 and 10” (J Med Chem, 1989).
Non-standard residues stand in square brackets, D forms with d. Residues, ends and D or L forms follow the SMILES beside them. Nle = CCCC[C@H](N)C(=O)O

Experiments:
lizard = assay: In vitro potency in lizard (Anolis carolinensis) skin bioassay relative to alpha-MSH; type: functional
How it was run: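 Isolated skins incubated in vitro with peptide across the full log dose-response range. Darkening from melanosome dispersion into melanophore dendrites is read as surface reflectance on a reflectometer and expressed as percent response versus the time-zero value. Each point is a mean ± SE of 6 or more skins. Potency is taken from the dose-response curves relative to α-MSH.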

[1] = test system: Melanocyte-stimulating hormone receptor (Rana pipiens); assay: In vitro potency in frog (Rana pipiens) skin assay relative to alpha-MSH

Row | Compound | Activity [1] | Activity (lizard)
1 | CCCC[C@H](NC(C)=O)C(=O)N[C@@H](CCC(=O)O)C(=O)N[C@@H](Cc1c[nH]cn1)C(=O)N[C@@H](Cc1ccccc1)C(=O)N[C@@H](CCCN=C(N)N)C(=O)N[C@@H](Cc1c[nH]c2ccccc12)C(=O)N[C@@H](CCCCN)C(N)=O | 0.001 | 0.08
2 | CCCC[C@H](NC(C)=O)C(=O)N[C@@H](CCC(=O)O)C(=O)N[C@@H](Cc1c[nH]cn1)C(=O)N[C@H](Cc1ccccc1)C(=O)N[C@@H](CCCN=C(N)N)C(=O)N[C@@H](Cc1c[nH]c2ccccc12)C(=O)N[C@@H](CCCCN)C(N)=O | 0.2 | 8
3 | CCCC[C@H](NC(=O)[C@H](CO)NC(=O)[C@H](Cc1ccc(O)cc1)NC(=O)[C@H](CO)NC(C)=O)C(=O)N[C@@H](CCC(=O)O)C(=O)N[C@@H](Cc1c[nH]cn1)C(=O)N[C@H](Cc1ccccc1)C(=O)N[C@@H](CCCN=C(N)N)C(=O)N[C@@H](Cc1c[nH]c2ccccc12)C(=O)N[C@@H](CCCCN)C(=O)NCC(=O)N1CCC[C@H]1C(=O)N[C@H](C(N)=O)C(C)C (Ac-SYS[Nle]EH[dF]RWKGPV-NH2) | 6 | 8
4 | CCCC[C@H](NC(=O)[C@H](CO)NC(=O)[C@H](Cc1ccc(O)cc1)NC(=O)[C@H](CO)NC(C)=O)C(=O)N[C@@H](CC(=O)O)C(=O)N[C@@H](Cc1c[nH]cn1)C(=O)N[C@H](Cc1ccccc1)C(=O)N[C@@H](CCCN=C(N)N)C(=O)N[C@@H](Cc1c[nH]c2ccccc12)C(=O)N[C@@H](CCCCN)C(=O)NCC(=O)N1CCC[C@H]1C(=O)N[C@H](C(N)=O)C(C)C (Ac-SYS[Nle]DH[dF]RWKGPV-NH2) | 9 | 8
5 | CCCC[C@H](NC(C)=O)C(=O)N[C@@H](CC(=O)O)C(=O)N[C@@H](Cc1c[nH]cn1)C(=O)N[C@H](Cc1ccccc1)C(=O)N[C@@H](CCCN=C(N)N)C(=O)N[C@@H](Cc1c[nH]c2ccccc12)C(=O)N[C@@H](CCCCN)C(N)=O |  | 8
6 | CCCC[C@H](NC(C)=O)C(=O)N[C@@H](CC(=O)O)C(=O)N[C@@H](Cc1c[nH]cn1)C(=O)N[C@H](Cc1ccccc1)C(=O)N[C@@H](CCCN=C(N)N)C(=O)N[C@@H](Cc1c[nH]c2ccccc12)C(=O)N[C@@H](CCN)C(N)=O | 0.9 | 50
7 | CCCC[C@H](NC(C)=O)C(=O)N[C@@H](CCC(=O)O)C(=O)N[C@@H](Cc1c[nH]cn1)C(=O)N[C@H](Cc1ccccc1)C(=O)N[C@@H](CCCN=C(N)N)C(=O)N[C@@H](Cc1c[nH]c2ccccc12)C(=O)N[C@@H](CCCCN)C(=O)NCC(=O)N1CCC[C@H]1C(=O)N[C@H](C(N)=O)C(C)C (Ac-[Nle]EH[dF]RWKGPV-NH2) | 0.8 | 8
8 | CCCC[C@H](NC(C)=O)C(=O)N[C@@H](CC(=O)O)C(=O)N[C@@H](Cc1c[nH]cn1)C(=O)N[C@@H](Cc1ccccc1)C(=O)N[C@@H](CCCN=C(N)N)C(=O)N[C@@H](Cc1c[nH]c2ccccc12)C(=O)N[C@@H](CCCCN)C(N)=O |  | 0.08

The next lines start with results.

Row | Activity [1] | Compound | Activity (lizard)
9 | 1 | CCCC[C@H](NC(C)=O)C(=O)N[C@@H](CC(=O)O)C(=O)N[C@@H](Cc1c[nH]cn1)C(=O)N[C@H](Cc1ccccc1)C(=O)N[C@@H](CCCN=C(N)N)C(=O)N[C@@H](Cc1c[nH]c2ccccc12)C(=O)N[C@@H](CCCCN)C(=O)NCC(=O)N1CCC[C@H]1C(=O)N[C@H](C(N)=O)C(C)C (Ac-[Nle]DH[dF]RWKGPV-NH2) | 10
10 | 0.2 | CCCC[C@H](NC(C)=O)C(=O)N[C@@H](CC(=O)O)C(=O)N[C@@H](Cc1c[nH]cn1)C(=O)N[C@H](Cc1ccccc1)C(=O)N[C@@H](CCCN=C(N)N)C(=O)N[C@@H](Cc1c[nH]c2ccccc12)C(=O)N[C@@H](CN)C(N)=O | 8
11 | 0.9 | CCCC[C@H](NC(C)=O)C(=O)N[C@@H](CC(=O)O)C(=O)N[C@@H](Cc1c[nH]cn1)C(=O)N[C@H](Cc1ccccc1)C(=O)N[C@@H](CCCN=C(N)N)C(=O)N[C@@H](Cc1c[nH]c2ccccc12)C(=O)N[C@@H](CCCN)C(N)=O | 10
12 | 0.1 | CCCC[C@H](NC(C)=O)C(=O)N[C@@H](CC(=O)O)C(=O)N[C@@H](Cc1c[nH]cn1)C(=O)N[C@H](Cc1ccccc1)C(=O)N[C@@H](CCCN=C(N)N)C(=O)N[C@@H](Cc1c[nH]c2ccccc12)C(=O)NCC(N)=O | 8
13 | 0.6 | CCCC[C@H](NC(C)=O)C(=O)N[C@@H](CCC(=O)O)C(=O)N[C@@H](Cc1c[nH]cn1)C(=O)N[C@H](Cc1ccccc1)C(=O)N[C@@H](CCCN=C(N)N)C(=O)N[C@@H](Cc1c[nH]c2ccccc12)C(=O)N[C@@H](CCCN)C(N)=O | 8
14 | 0.9 | CCCC[C@H](NC(C)=O)C(=O)N[C@@H](CCC(=O)O)C(=O)N[C@@H](Cc1c[nH]cn1)C(=O)N[C@H](Cc1ccccc1)C(=O)N[C@@H](CCCN=C(N)N)C(=O)N[C@@H](Cc1c[nH]c2ccccc12)C(=O)N[C@@H](CCN)C(N)=O | 10
